# Screens as filed in PubChem.
# KCNK3 inh: human KCNK3 channel inhibition, primary screen; CHO-KCNK3 thallium flux, FluxOR fluorescence; hits give low values; AID 602410; B-score at 10 µM; O14649; 0.84% of 340,000 active;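 active means B-score under library mean minus 4 SD, starting fluorescence ratio at most library mean plus 5 SD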;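 further: more negative B-score means stronger inhibition of thallium flux through KCNK3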
# KCNK9 inh: human KCNK9 channel inhibition; Q9NPC2; HEK293 KCNK9, FluxOR thallium flux fluorescence; hits give low values; B-score at 10 µM; 1.2% of 310,000 active; AID 488922;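 active means ratio B-score over 3 SD below the library mean, with starting fluorescence within 5 SD of its mean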;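 further: negative B-score means less thallium flux so channel inhibition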
# KCNQ1 inh: human KCNQ1 channel inhibition | B-score at 10 µM | P51787 | AID 2642 | 1.3% of 310,000 active | CHO-K1 KCNQ1, FluxOR thallium flux fluorescence; hits give high values;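 active means compounds whose thallium flux B-score, printed positive for inhibition, exceeds three library SD while starting fluorescence stays within three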;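 further: channel opened by potassium depolarization with thallium stimulus after 20 min compound exposure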
# KCNQ1 act: potentiators or activators of human KCNQ1 potassium channel; CHO-K1 KCNQ1, thallium flux FluxOR fluorescence; hits give high values; B-score at 10 µM; 0.35% of 310,000 active; AID 2648;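 active means fluorescence ratio B-score, a plate-corrected score, at least three library SD, with initial intensity B-score within 5 SD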
#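 Doses: Single concentration per compound, DMSO matched to controls | Test system: KCNQ1-transfected CHO-K1 cells | Timing: 90 min dye loading and 20 min compound exposure, both at room temperature | Measured by: Kinetic FluxOR thallium fluorescence, 10-s 1-Hz baseline, 110-s post-stimulus read | Medium: Assay buffer with matched DMSO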
# hERG rescue: shields human hERG channel from block by proarrhythmic agents; Q12809; CHO-hERG, FluxOR thallium flux, dofetilide IC70 present; activation (rescue from dofetilide block), less the hit threshold, % at 10 µM; 0.51% of 310,000 active; AID 1511;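 active means activation above the mean of controls blocked by dofetilide plus 5 SD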;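 further: thallium influx through hERG after potassium depolarization seen as dye fluorescence rise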
# KCNK9 inh conf: confirmation of human KCNK9 potassium channel inhibitors | inhibition, % at 10 µM | AID 492992 | 43% of 4,900 active | shares compounds with KCNK9 inh | HEK293 KCNK9 cells, FluxOR thallium flux fluorescence;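 active means thallium signal inhibited by more than 5 SD of the compound-free buffer control wells, on both duplicate plates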;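 further: 0% = assay buffer control wells without compound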
# Kir21 sel: tests whether KCNK9 modulators also affect mouse Kir2.1; inhibition, % at 10 µM; shares compounds with KCNK9 inh; 4% of 4,900 active; Kir2.1 cells, FluxOR thallium flux fluorescence;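 active means thallium signal drop more than 5 SD beyond the mean of the no-compound control wells, seen in both duplicate plates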;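 further: signal is fluorescence rise after thallium addition divided by baseline fluorescence; plate controls were assay buffer only for no effect and full block by chlorpromazine control for full effect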
# Target sequence (P35561 whole entry, looked up): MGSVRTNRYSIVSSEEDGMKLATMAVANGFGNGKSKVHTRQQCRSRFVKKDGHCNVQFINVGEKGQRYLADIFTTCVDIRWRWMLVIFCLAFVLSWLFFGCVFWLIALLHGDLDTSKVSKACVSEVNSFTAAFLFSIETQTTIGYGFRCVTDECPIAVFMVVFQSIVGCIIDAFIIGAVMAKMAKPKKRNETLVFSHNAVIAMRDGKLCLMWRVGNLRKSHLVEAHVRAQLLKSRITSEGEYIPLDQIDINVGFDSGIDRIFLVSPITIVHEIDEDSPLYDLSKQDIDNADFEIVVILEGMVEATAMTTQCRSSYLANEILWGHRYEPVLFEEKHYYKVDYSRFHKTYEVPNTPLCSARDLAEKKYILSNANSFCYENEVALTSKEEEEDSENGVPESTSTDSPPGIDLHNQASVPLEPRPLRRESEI
# HEK293 Tl ctr: second counter-screen for KCNK9 modulators: effect in non-induced cells | shares compounds with KCNK9 inh | non-induced KCNK9-HEK293, FluxOR thallium flux | inhibition, % at 10 µM | 40% of 4,900 active | AID 492997;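 active means thallium signal drop beyond 5 SD of the untreated control mean, on both duplicate plates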;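 further: plate controls were buffer only IC0 wells for no effect and SID17386958 at its maximal inhibitory level for full effect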
# * = called active by the depositor; i = inactive; / = no result given. Rows were chosen to be rich in hits. Some 3.1% of all compounds tested hit in one or more screens of this group.
SMILES,KCNK3 inh,KCNK9 inh,KCNQ1 inh,KCNQ1 act,hERG rescue,KCNK9 inh conf,Kir21 sel,HEK293 Tl ctr
CCOC(=O)C1=C(COC(=O)Cc2ccccc2F)NC(=O)NC1C (stereo unspecified),i,i,i,i,-18.0,/,/,/
COc1ccc(OC)c(NC(=S)N(CCc2c(C)[nH]c3ccccc23)Cc2cccs2)c1,i,-9.1*,i,i,-8.3,31.5%*,i,31.0%*
COc1ccc2[nH]c(C)c(CCN(Cc3cccs3)C(=S)Nc3cccc(F)c3)c2c1,-12.2*,-14.1*,i,i,-19.8,55.0%*,i,31.0%*
Cc1c(CC(=O)NCCCO)c(=O)oc2cc3c(cc12)CCC(C)(C)O3,i,i,i,i,-0.6,/,/,/
COc1ccccc1/C=C/C=N/n1c(-c2ccc(Cl)cc2)n[nH]c1=S,i,i,i,i,-5.6,i,i,i
COc1cccc(C(=O)N(Cc2nc(-c3cccc(C)c3)no2)C(C)C)c1OC,i,i,i,i,-11.8,i,i,i
O=C(Nc1cccc(Cl)c1)c1cccc(Oc2ccc([N+](=O)[O-])cc2Cl)c1,i,i,i,i,-13.7,i,i,i
O=S(=O)(NCC(c1ccco1)N1CCN(c2ccccc2F)CC1)c1ccc(F)cc1 (stereo unspecified),i,-12.8*,i,i,-8.3,45.5%*,i,34.0%*
COc1ccc(CS(=O)(=O)CC(C)(O)c2ccccc2Cl)cc1 (stereo unspecified),i,i,i,i,-14.3,/,/,/
N#Cc1ccsc1NC(=O)CN(Cc1ccccc1)Cc1ccccc1,i,-16.9*,6*,i,-7.2,68.0%*,i,59.0%*
Cc1ccc(C(=O)Nc2ccccc2C(=O)NCc2ccco2)cc1S(=O)(=O)N1CCCCC1,i,i,i,i,-29.6,i,i,i
O=C(c1cc(COc2c(F)cccc2F)on1)N1CCC(c2ccccc2Cl)C1 (stereo unspecified),i,i,i,i,-11.1,i,43.0%*,i
CCOc1ccc(Cc2n[nH]c(=S)n2Cc2ccccc2)cc1,i,-15*,i,i,-11.4,32.0%*,i,33.5%*
Brc1ccc(OCc2nnc(SCC3CCCCC3)o2)cc1,i,-8.85*,i,i,-8.7,26.0%*,i,36.0%*
O=C(CN1CCN(S(=O)(=O)N2CCOCC2)CC1)Nc1cc(Cl)cc(Cl)c1,i,i,i,i,-3.0,/,/,/
CCCCN(C)C(=S)Nc1ccc2nc3n(c(=O)c2c1)CCCCC3,i,i,i,i,-3.6,/,/,/
O=C(O)C1CCN(S(=O)(=O)c2ccc(N3CCOCC3)c([N+](=O)[O-])c2)CC1,i,i,i,i,-1.1,/,/,/
Cn1nc(C(F)(F)F)c(/C=N/OC(=O)c2ccccc2Cl)c1SCc1ccccc1Cl,i,-10.2*,i,i,-13.9,44.5%*,i,36.0%*
CC(C)CC1Nc2ncnc(N3CCOCC3)c2N(Cc2ccc(Br)cc2)C1=O (stereo unspecified),i,i,i,i,-10.0,/,/,/
CCS(=O)(=O)N1CCN=C1SCc1ccc(F)cc1,i,i,i,i,-5.2,/,/,/
Cc1ccc(C)c(N2CCN(C(=O)c3ccc(N4CCOCC4)c([N+](=O)[O-])c3)CC2)c1,i,i,i,i,-1.4,/,/,/
CCOC(=O)c1cc2c(=O)n3cccc(C)c3nc2n(Cc2ccco2)c1=NC(=O)c1cccnc1,i,/,/,/,/,/,/,/
Cc1ccc(-c2noc(CSc3nnc(CCc4ccccc4)n3-c3ccccc3)n2)cc1,i,-10.2*,i,i,-10.1,i,i,36.5%*
COc1cc(CNC2CCCCCC2)cc(OC)c1OC,i,i,i,i,-8.9,/,/,/
O=C(NCc1cc(Br)cc(Br)c1OC(=O)c1ccccc1[N+](=O)[O-])c1ccccc1,i,-9.9*,i,i,-13.3,62.5%*,i,34.5%*
SMILES,KCNK3 inh,KCNK9 inh,KCNQ1 inh,KCNQ1 act,hERG rescue,KCNK9 inh conf,Kir21 sel,HEK293 Tl ctr
CC(C)c1ccc(NC(=O)c2cccc(Br)c2)cc1,i,-8.76*,i,i,-8.0,38.5%*,i,i
COc1ccc(O)c(/C=N/Nc2nc(Nc3ccccc3)nc(-n3nc(C)cc3C)n2)c1,i,-12.4*,10*,i,-15.1,46.5%*,i,i
CCN(c1ccccc1)S(=O)(=O)c1cccc(C(=O)NCC(c2cccs2)N2CCOCC2)c1 (stereo unspecified),i,i,i,i,-8.1,/,/,/
O=S(=O)(Cc1cc(Sc2ccc(Cl)cc2)nc(-c2ccccc2)n1)c1ccccc1,i,-8.46*,i,i,-10.1,i,i,32.0%*
Cc1cc(C(=O)COC(=O)CCC(=O)c2ccc3c(c2)OCCO3)c(C)n1Cc1ccco1,i,i,i,i,-6.6,i,i,i
CN(Cc1ccc(Cl)c(Cl)c1)C(=O)C1=CC=CN2CCS(=O)(=O)N=C12,i,/,/,/,/,/,/,/
COc1ccccc1N(CC(O)CN1CCOCC1)S(=O)(=O)c1ccccc1 (stereo unspecified),i,i,i,i,-9.9,/,/,/
Cc1ccc(C)c2[nH]c(=O)c(CN(Cc3ccco3)C(=O)Nc3ccccc3)cc12,i,-13.3*,i,i,-15.5,62.5%*,i,i
CCC(C)n1c(SCC(=O)Nc2ccccc2C(F)(F)F)nc2ccsc2c1=O (stereo unspecified),i,-8.94*,i,i,-9.6,26.0%*,i,26.5%*
c1csc(-c2noc(COc3ccc4c(c3)CCCC4)n2)c1,i,i,i,i,-16.0,i,i,i
CCCc1cc(=O)oc2c3c(cc(OCC(=O)NCCN4CCOCC4)c12)OC(C)(C)CC3,i,i,i,i,-7.8,/,/,/
CCOc1ccc2[nH]c3c(=O)n(CCC4=CCCCC4)cnc3c2c1,i,i,i,i,-9.9,i,i,i
N#C/C(N=Nc1ccccc1O)=N\Nc1ccccc1O,i,-8.66*,6*,i,-36.7,30.0%*,29.5%*,i
O/N=C(/c1ccccc1)c1cc2cc(Br)cc(Br)c2o1,i,i,i,i,-4.7,/,/,/
COc1ccc(S(=O)(=O)NCc2ccccn2)cc1NC(=O)c1ccccc1C,i,i,i,i,-6.4,/,/,/
